Rows were chosen to be rich in hits. Some 1.5% of all compounds tested hit in one or more screens of this group.
TPT1 inhibitor: C. albicans TPT1 enzyme inhibition | recombinant caTPT1, FP RNA substrate dephosphorylation | inhibition, % at 5 µM | 300,000 tested, 0.81% active | AID 1962;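 active means inhibition above the mean of all tested compounds plus 3 SD, set per screening campaign, cut at about 24% in these data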
Rpn11 inh: inhibitors of human proteasome Rpn11. human 26S proteasome, Ub4-pepOG fluorescence polarization; 20S core pre-blocked with epoxomicin. inhibition, % at 20 µM. AID 588493. O00487. 360,000 tested, 0.59% active;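 active means inhibition at 20 µM, scaled to each plate's controls, above about 33%, limit read from the data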
Target sequence (O00487 whole entry, looked up): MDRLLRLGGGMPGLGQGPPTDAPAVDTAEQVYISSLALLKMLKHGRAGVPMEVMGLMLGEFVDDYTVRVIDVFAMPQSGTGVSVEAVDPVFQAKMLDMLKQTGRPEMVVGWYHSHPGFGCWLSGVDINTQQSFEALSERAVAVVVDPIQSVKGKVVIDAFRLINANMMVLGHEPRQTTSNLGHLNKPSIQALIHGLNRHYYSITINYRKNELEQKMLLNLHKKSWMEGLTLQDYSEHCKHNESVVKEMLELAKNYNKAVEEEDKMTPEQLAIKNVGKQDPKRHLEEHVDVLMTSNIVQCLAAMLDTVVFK
HNF4A DNA FP: change in binding of human HNF4 alpha to DNA; AID 1224865; activity change, % at 10 µM; HNF4a-FITC DNA binding, fluorescence polarization, 1 h; P41235; 360,000 tested, 0.3% active; in the data active means activity change above about 30%, passing the limit was not always enough
CSN deneddyl inh: CSN deneddylation inhibition; Purified CSN, SCF-Nedd8-OG deneddylation, fluorescence polarization; inhibition, % at 12.5 µM; 360,000 tested, 0.38% active;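 active means pattern-corrected inhibition above about 35%, with an unprinted fluorescence ratio check between 0.5 and 1.5, limit read from the data, passing the limit was not always enough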
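Test system: purified human Csn5 enzyme expressed in HEK293T cells. Amount: 0.24 nM enzyme. Reagent: SCFSkp2-Nedd8OG substrate at 10 nM final. Schedule: 90 min incubation of compound, enzyme and substrate at room temperature. Detection: fluorescence polarization. Read-out: % inhibition of substrate cleavage by Csn5.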
caTPT1 confirm: TPT1 (C. albicans) inhibition, confirmation. shares compounds with TPT1 inhibitor. recombinant caTPT1, fluorescence polarization, RNase T1 coupled. inhibition, % at 5 µM. 2,400 tested, 74% active. AID 2149;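 active means inhibition above the primary screen limit, the mean inhibition of all tested compounds plus 3 SD, cut at about 25% in these data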
RNase T1 counter: counter-screen for TPT1 inhibitors: inhibitors of Aspergillus oryzae RNase T1; shares compounds with TPT1 inhibitor; RNase T1 cleavage, fluorescence polarization, 1536-well; inhibition, % at 5 µM; 2,400 tested, 83% active;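 active means inhibition above the solvent-only control well mean plus 3 SD, limit set per screening run, cut at about 23% in these data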;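 further: inhibitors block cleavage so intact labeled substrate keeps polarization high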
Target sequence (P00651 whole entry, looked up): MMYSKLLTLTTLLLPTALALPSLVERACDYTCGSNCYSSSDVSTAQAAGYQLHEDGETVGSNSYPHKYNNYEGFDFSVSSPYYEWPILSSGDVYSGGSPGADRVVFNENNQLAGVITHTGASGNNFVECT
Each line names hits and unclear results; the compound was inactive in the other large screens (follow-up assays come after a bar, where shown).

CC12CCC3C(CCC4CC(=O)C(C(O)C(F)(F)F)CC43C)C1CCC2O (configuration not stated)	none (no result: TPT1 inhibitor)
CCOc1ccc(N2C(=O)NC(=O)/C(=C\c3ccc(N4CCCCC4)o3)C2=O)cc1	TPT1 inhibitor 138 (not shown: Rpn11 inh) | caTPT1 confirm 149 | RNase T1 counter 146
CCOC(=O)c1c(C)n(Cc2ccco2)c2c1cc(O)c1ccccc12	none
CC(C)CCn1c(N)c(C(=O)NCc2cccs2)c2nc3ccccc3nc21	none
Cc1ccc2c(c1)C1CN(C)CCC1N2C(=O)c1cn(-c2ccccc2)nc1-c1ccccc1 (configuration not stated)	none
Cc1cccc(-n2c(O)c(C=Nc3ccc(S(N)(=O)=O)cc3)c(=O)[nH]c2=O)c1	TPT1 inhibitor 30 | caTPT1 confirm inactive | RNase T1 counter inactive
CN1C(=O)/C(=C\c2ccc(N3CCCCC3)o2)C(=O)NC1=S	TPT1 inhibitor 113 (not shown: Rpn11 inh) | caTPT1 confirm 142 | RNase T1 counter 136
Nc1c([N+](=O)[O-])cc(F)c(N2CCNCC2)c1Br	TPT1 inhibitor 27 | caTPT1 confirm inactive | RNase T1 counter inactive
Cn1c(O)c(/C=N/NC(=O)c2ccncc2)c(=O)[nH]c1=S	none
COc1ccc(OC)c(N2C(=O)/C(=C/c3ccco3)C(=O)NC2=S)c1	TPT1 inhibitor 68 (no result: Rpn11 inh, HNF4A DNA FP, CSN deneddyl inh) | caTPT1 confirm 55 | RNase T1 counter 27
Cc1ccc(-n2c(O)c(/C=N/NC(=O)c3ccncc3)c(=O)[nH]c2=O)cc1	TPT1 inhibitor 30 | caTPT1 confirm 47 | RNase T1 counter 56
CCCCn1c(O)c(/C=N/NC(=O)c2ccncc2)c(=O)[nH]c1=S	TPT1 inhibitor 30, HNF4A DNA FP 48 (not shown: Rpn11 inh) | caTPT1 confirm inactive | RNase T1 counter 29
CN1C(=O)/C(=C/c2ccc(N3CCCCCC3)o2)C(=O)NC1=S	TPT1 inhibitor 167 (not shown: Rpn11 inh) | caTPT1 confirm 145 | RNase T1 counter 138
CCC(=NCc1ccco1)c1c(O)n(-c2ccccc2C)c(=O)[nH]c1=O	none
C#CC1(O)CCC2C3CCC4=C/C(=N/OCC(=O)NCC(=O)NC(C(=O)O)C(C)C)CC[C@]4(C)C3CC[C@@]21C (some centres not stated)	none (no result: TPT1 inhibitor)
COc1cc(N2CCOCC2)ccc1/C=C1\C(=O)NC(=O)N(Cc2ccc3c(c2)OCO3)C1=O	TPT1 inhibitor 27 | caTPT1 confirm 46 | RNase T1 counter 65
O=c1[nH]c(=O)n(CCC2=CCCCC2)c(O)c1C=NCCCn1ccnc1	none
C#C[C@]1(O)CC[C@H]2[C@@H]3CCC4=Cc5nc6nc7ccccc7n6cc5C[C@]4(C)[C@H]3CC[C@@]21C	TPT1 inhibitor 32 | caTPT1 confirm 33 | RNase T1 counter 44
C=CCn1cc(C=C2C(=O)NC(=O)NC2=O)c2ccccc21	TPT1 inhibitor 25 | caTPT1 confirm 40 | RNase T1 counter 52
C/C(=N\N1CCCCC1c1cccnc1)c1c(O)n(C2CCCCC2)c(=S)[nH]c1=O (configuration not stated)	TPT1 inhibitor 82, HNF4A DNA FP 61 (not shown: Rpn11 inh) | caTPT1 confirm 123 | RNase T1 counter 133
COc1ccc(C2SCC(=O)Nc3c2c(C)nn3C2CCOC(C)(C)C2)cc1OC (configuration not stated)	TPT1 inhibitor 27 | caTPT1 confirm inactive | RNase T1 counter 25
COc1ccc(CC2(CCc3ccncc3)C(=O)NC(=O)NC2=O)cc1	none
C=CCN1C(=O)/C(=C\c2ccc(N3CCOCC3)o2)C(=O)NC1=S	TPT1 inhibitor 108, HNF4A DNA FP 56 (not shown: Rpn11 inh) | caTPT1 confirm 120 | RNase T1 counter 124
CN1C(=O)C(=Cc2ccc(Sc3ccccc3)o2)C(=O)N(C)C1=S	TPT1 inhibitor 37, Rpn11 inh 44 | caTPT1 confirm inactive | RNase T1 counter 37
O=C1NC(=O)N(c2cccc(F)c2)C(=O)/C1=C/c1ccc(N2CCOCC2)cc1	none
O=c1c2ccccc2nc(/C=C/c2ccccc2O)n1-c1ccccc1O	TPT1 inhibitor 25 (not shown: Rpn11 inh) | caTPT1 confirm 37 | RNase T1 counter 48
O=c1[nH]c(=O)n(-c2ccc(Cl)cc2)c(O)c1C=Nc1ccc(S(=O)(=O)Nc2nccs2)cc1	TPT1 inhibitor 31 | caTPT1 confirm 37 | RNase T1 counter 52
COC(=O)c1ccccc1N=Cc1c(O)[nH]c(=O)[nH]c1=O	none
O=C1NC(=O)C(CCc2ccncc2)(Cc2ccc([N+](=O)[O-])cc2)C(=O)N1	TPT1 inhibitor 28 | caTPT1 confirm inactive | RNase T1 counter inactive
CC(C)CNC(=O)c1c(N)n(Cc2ccco2)c2nc3ccccc3nc12	TPT1 inhibitor 28 | caTPT1 confirm inactive | RNase T1 counter 23
CN1C(=O)C(=Cc2ccc(N3CCOCC3)o2)C(=O)N(C)C1=S	TPT1 inhibitor 57, HNF4A DNA FP 87 (not shown: Rpn11 inh) | caTPT1 confirm 114 | RNase T1 counter 118
C/C(=C\c1ccc(N(C)C)cc1)[N+](=O)[O-]	none
CN1CCN(c2ccc(/C=C3\C(=O)NC(=S)N(c4cccc(Br)c4)C3=O)o2)CC1	TPT1 inhibitor 132 (not shown: Rpn11 inh) | caTPT1 confirm 152 | RNase T1 counter 142
Clc1cc(Cl)cc(NC2=NCCS2)c1	none
CCCCN1C(=O)/C(=C/c2ccc(N3CCCCCC3)cc2)C(=O)NC1=S	TPT1 inhibitor 36 (no result: Rpn11 inh, HNF4A DNA FP, CSN deneddyl inh) | caTPT1 confirm 33 | RNase T1 counter 43
O=C(O)Cn1cc(/C=C2\C(=O)NC(=O)N(c3ccc(Cl)cc3)C2=O)c2ccccc21	TPT1 inhibitor 40 | caTPT1 confirm 42 | RNase T1 counter 53
CC(C)(C)c1ccc(C(=O)C2CCCN(C3CCC3)C2)cc1 (configuration not stated)	none
Cn1c(O)c(/C=C/C=Nc2ccccc2)c(=O)n(C)c1=O	TPT1 inhibitor 104, HNF4A DNA FP 86, CSN deneddyl inh 56 (not shown: Rpn11 inh) | caTPT1 confirm 111 | RNase T1 counter 118
Cc1ccc(S(=O)(=O)c2nc(-c3ccccc3Cl)oc2N(C)C2CCN(C)CC2)cc1	none (no result: TPT1 inhibitor)
C=CCN1C(=O)/C(=C/c2ccc3c(c2)CCCN3CCC)C(=O)NC1=S	none
O=C(O)Cn1cc(C=C2C(=O)NC(=O)NC2=O)c2ccccc21	none
O=c1[nH]c(=O)n(CCc2ccc(F)cc2)c(O)c1C=NCCCn1ccnc1	TPT1 inhibitor 39 | caTPT1 confirm 33 | RNase T1 counter 44
O=C(Nc1ccc(F)c([N+](=O)[O-])c1)N1C[C@H]2C[C@@H](C1)c1cccc(=O)n1C2	none
CN(C)CCSC1c2ccccc2CSc2ccccc21 (configuration not stated)	none
CCOP(=O)(OCC)C(NC(=O)c1ccc(Cl)cc1)=C(Cl)Cl	TPT1 inhibitor 49 | caTPT1 confirm inactive | RNase T1 counter inactive
CCOc1ccccc1-n1c(O)c(C=Nc2c(C)n(C)n(-c3ccccc3)c2=O)c(=O)[nH]c1=O	none
COc1cc(N2CCOCC2)ccc1/C=C1\C(=O)NC(=O)N(Cc2cccs2)C1=O	none
CN(C)c1ccc(/C=C/[N+](=O)[O-])cc1	TPT1 inhibitor 51 | caTPT1 confirm 73 | RNase T1 counter 90
CCCCn1c(O)c(/C(CC)=N/N2CCCCC2c2cccnc2)c(=O)[nH]c1=S (configuration not stated)	none

Bioassay records deposited in PubChem by several laboratories.
